Results as given in paper PMC10975593 (ACS Omega, 2024).
Read-outs that look alike come from different tables or passages of the source.

Key:
[1] = test system: Staphylococcus aureus; experiment: Disc diffusion antimicrobial test; type: cell-based; details: 24 h; for zone of inhibition at 100 µg/mL: Staphylococcus aureus, read-out: zone of inhibition (diameter of inhibition)
Outline: (§1)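 Disc diffusion on nutrient agar, test compound at 100 μg/mL with DMSO as solvent. Plates incubated at 37 °C for 24 h after inoculation, then zone of inhibition measured and compared with standards. Controls were DMSO, amoxicillin, ciprofloxacin and tetracycline.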

[2] = test system: A549 cancer cell line; details: cited from earlier work
[3] = test system: A549 cancer cell line; experiment: MTT assay; type: cell-based; details: for IC50 / inhibition at 100 µM: Homo sapiens, A549, 72 h; for inhibition at 100 µM: read-out: experimental % of inhibition on A549 cancer cell line
Outline: (§2)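 A549 in DMEM and MCF-7 in RPMI, each with 10% heat-inactivated FBS, 1% penicillin/streptomycin and 2 mmol/L glutamine at 37 °C, 5% CO2. Seeded at 2000 (A549) or 10,000 (MCF-7) cells/well and attached 24 h. Then 72 h with test compound at varying concentrations. MTT (5 mg/mL stock) added for 4 h at 37 °C, formazan dissolved in DMSO, absorbance read at 450/540 nm. Triplicates in three separate experiments.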

[4] = test system: MCF-7 cancer cell line; experiment: MTT assay; type: cell-based
Outline: as §2

[5] = test system: Escherichia coli; experiment: Disc diffusion antimicrobial test; type: cell-based; details: 24 h; for zone of inhibition at 100 µg/mL: Escherichia coli, read-out: zone of inhibition (diameter of inhibition)
Outline: as §1

[6] = target: PI3Kγ enzyme (Homo sapiens, UniProt P48736); experiment: Adapta universal kinase assay, anti-PI3Kγ activity; type: biochemical
Sequence of PI3Kγ enzyme (P48736 whole entry): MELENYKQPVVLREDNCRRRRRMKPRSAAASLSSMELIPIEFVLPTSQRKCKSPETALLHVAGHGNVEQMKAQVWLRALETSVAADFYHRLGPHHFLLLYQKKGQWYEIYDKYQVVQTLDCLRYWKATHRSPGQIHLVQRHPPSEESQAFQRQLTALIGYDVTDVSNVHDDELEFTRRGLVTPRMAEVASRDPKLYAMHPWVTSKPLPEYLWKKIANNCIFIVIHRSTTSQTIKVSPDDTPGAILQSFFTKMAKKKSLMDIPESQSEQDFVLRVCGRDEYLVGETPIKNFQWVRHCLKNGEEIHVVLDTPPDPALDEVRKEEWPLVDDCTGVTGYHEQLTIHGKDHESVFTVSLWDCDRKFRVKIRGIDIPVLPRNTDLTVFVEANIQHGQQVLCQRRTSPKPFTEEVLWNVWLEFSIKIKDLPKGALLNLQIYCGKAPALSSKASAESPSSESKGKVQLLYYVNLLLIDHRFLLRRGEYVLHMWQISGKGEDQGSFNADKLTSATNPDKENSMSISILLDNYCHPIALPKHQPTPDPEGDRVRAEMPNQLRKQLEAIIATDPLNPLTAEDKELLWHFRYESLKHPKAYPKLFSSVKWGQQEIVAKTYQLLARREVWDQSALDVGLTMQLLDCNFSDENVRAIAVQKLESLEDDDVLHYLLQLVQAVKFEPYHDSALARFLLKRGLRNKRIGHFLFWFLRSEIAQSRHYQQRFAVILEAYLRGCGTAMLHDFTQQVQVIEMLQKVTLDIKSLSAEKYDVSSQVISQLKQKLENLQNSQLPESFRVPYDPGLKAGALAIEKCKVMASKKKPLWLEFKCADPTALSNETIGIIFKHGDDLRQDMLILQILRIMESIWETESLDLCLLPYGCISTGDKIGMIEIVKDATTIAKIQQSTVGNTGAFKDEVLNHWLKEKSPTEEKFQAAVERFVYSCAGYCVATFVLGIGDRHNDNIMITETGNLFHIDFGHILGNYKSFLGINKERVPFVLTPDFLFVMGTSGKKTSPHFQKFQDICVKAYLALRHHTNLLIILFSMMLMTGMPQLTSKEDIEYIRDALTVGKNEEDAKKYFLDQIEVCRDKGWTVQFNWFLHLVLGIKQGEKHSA
Outline: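 Adapta ADP-detection TR-FRET immunoassay with test compound at 100 μM. The kinase reaction runs 60 min. It is then stopped by a detection solution of EDTA, europium-labelled anti-ADP antibody and Alexa Fluor 647-labelled ADP tracer. ADP formed displaces the tracer and lowers the TR-FRET signal. ADP formation is calculated from the emission ratio.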

[7] = test system: Fibro cell line; experiment: % inhibition on normal cell line; type: cell-based; details: for inhibition at 10 µM: read-out: %inhibition at 10 μM; for inhibition at 100 µM: read-out: %inhibition at 100 μM
[8] = read-out: % of inhibition (mean) against PI3Kγ enzyme
[9] = read-out: % of inhibition against PI3Kγ enzyme, point 1
[10] = read-out: % of inhibition against PI3Kγ enzyme, point 2

| Compound | zone of inhibition at 100 µg/mL [1] [mm] | inhibition at 100 µM [3] [%] | zone of inhibition at 100 µg/mL [5] [mm] | inhibition at 100 µM [6, 8] [%] | inhibition at 100 µM [6, 9] [%] | inhibition at 100 µM [6, 10] [%] | inhibition at 10 µM [7] [%] | inhibition at 100 µM [7] [%] | also measured |
| --- | --- | --- | --- | --- | --- | --- | --- | --- | --- |
| CC1(C)S[C@@H]2[C@H](NC(=O)[C@H](N)c3ccc(O)cc3)C(=O)N2[C@H]1C(=O)O [Amoxicillin, reference compound] | 22 |  |  |  |  |  |  |  |  |
| COc1cccc2c1C(=O)c1c(O)c3c(c(O)c1C2=O)C[C@@](O)(C(=O)CO)C[C@@H]3O[C@H]1C[C@H](N)[C@H](O)[C@H](C)O1 [Doxorubicin, reference compound] |  | 82.2 |  |  |  |  |  |  | IC50 ([2]; read-out: reported IC50 against A549): 0.071 µM; IC50 [3]: 16.6 µM |
| CN(C)C1CCN(C(=O)c2ccc(NC(=O)Nc3ccc(-c4nc(N5CCOCC5)nc(N5CCOCC5)n4)cc3)cc2)CC1 [Gedatolisib, reference compound] |  |  |  |  |  |  |  |  | IC50 ([2]; read-out: reported IC50): 9.05 µM; IC50 ([4]; Homo sapiens, MCF7, 72 h): 13.1 µM; IC50 [3]: 16.5 µM |
| O=C(CNC1CCCCC1)Nc1nc2ccccc2s1 [OMS1, N-(1,3-benzothiazol-2-yl)-2-(cyclohexylamino)acetamide] | 22 | 1.72 | 0 | 47 | 54 | 40 | 0.85 | 13 |  |
| O=C(CNc1ccc(F)cc1)Nc1nc2ccccc2s1 [OMS3, N-(1,3-benzothiazol-2-yl)-2-(4-fluoroanilino)acetamide] | 15 | 2.8 | 0 | 24 | 20 | 28 | 10.3 | 63.8 |  |
| O=C(CNc1ccc(I)cc1)Nc1nc2ccccc2s1 [OMS4, N-(1,3-benzothiazol-2-yl)-2-(4-iodoanilino)acetamide] | 10 | -2.32 | 0 | 0 | 0 | 0 | 1.32 | 27.6 |  |
| NS(=O)(=O)c1ccc(NCC(=O)Nc2nc3ccccc3s2)cc1 [OMS6, N-(1,3-benzothiazol-2-yl)-2-(4-sulfamoylanilino)acetamide] | 0 | 39.6 | 0 | 13 | 3 | 22 | 1.52 | 62.7 |  |
| N=C(N)NS(=O)(=O)c1ccc(NCC(=O)Nc2nc3ccccc3s2)cc1 [OMS7, N-(1,3-benzothiazol-2-yl)-2-[4-(carbamimidoylsulfamoyl)anilino]acetamide] | 0 | -3.59 | 0 | 25 | 29 | 22 | 1.88 | 16.4 |  |
| O=C(CNc1ccc(S(=O)(=O)Nc2ccccn2)cc1)Nc1nc2ccccc2s1 [OMS8, N-(1,3-benzothiazol-2-yl)-2-{4-[(pyridine-2-yl)sulfamoyl]anilino}acetamide] | 0 | 11.2 | 0 | 0 | 0 | 0 | 8.62 | 43.3 |  |
| O=C(CN1CCOCC1)Nc1nc2ccccc2s1 [OMS9, N-(1,3-benzothiazol-2-yl)-2-(morpholin-4-yl)acetamide] | 0 | 17.2 | 0 | 2 | 0 | 3 | 11.8 | 3.11 |  |
| O=C(CN1CCN(c2cccc(O)c2)CC1)Nc1nc2ccccc2s1 [OMS10, N-(1,3-benzothiazol-2-yl)-2-[4-(3-hydroxyphenyl)piperazin-1-yl]acetamide] | 11 | 38.1 | 0 | 2 | 3 | 0 | 15.9 | 44.1 |  |
| O=C(CN1CCN(c2ccc([N+](=O)[O-])cc2)CC1)Nc1nc2ccccc2s1 [OMS11, N-(1,3-benzothiazol-2-yl)-2-[4-(4-nitrophenyl)piperazin-1-yl]acetamide] | 0 | 22 | 0 | 3 | 6 | 0 | 21.3 | 19.2 |  |
| O=C(CN1CCN(c2ccccc2O)CC1)Nc1nc2ccccc2s1 [OMS12, N-(1,3-benzothiazol-2-yl)-2-[4-(2-hydroxyphenyl)piperazin-1-yl]acetamide] | 20 | 48.5 | 0 | 16 | 28 | 4 | 24.3 | 22.2 |  |
| O=C(CN1CCN(c2ccccn2)CC1)Nc1nc2ccccc2s1 [OMS13, N-(1,3-benzothiazol-2-yl)-2-[4-(pyridin-2-yl)piperazin-1-yl]acetamide] | 0 | 26.9 | 0 | 3 | -2 | 8 | 21.1 | 13.8 |  |
| O=C(CN1CCN(CC(=O)Nc2nc3ccccc3s2)CC1)Nc1nc2ccccc2s1 [OMS16, 2,2′-(piperazine-1,4-diyl)bis(N-(benzo[d]thiazol-2-yl)acetamide)] | 0 | 56.6 | 0 | 1 | 2 | 0 | 53.8 | 70.1 |  |
| CNC(=O)c1cc(Oc2ccc(NC(=O)Nc3ccc(Cl)c(C(F)(F)F)c3)cc2)ccn1 [Sorafenib, reference compound] |  |  |  |  |  |  | 10.7 | 26.3 |  |
| N-(benzo[d]thiazol-2-yl)-2-(4-(2-oxo-2-(piperazin-1-yl)ethyl)piperazin-1-yl)acetamide [OMS15] |  |  |  |  |  |  |  |  | zone of inhibition (diameter of inhibition) ([5]; disc diffusion, 100 μg/mL, E. coli): 0 mm; zone of inhibition (diameter of inhibition) ([1]; disc diffusion, 100 μg/mL, S. aureus): 0 mm; % of inhibition against PI3Kγ enzyme, point 1 ([6]; 100 μM): 0%; % of inhibition against PI3Kγ enzyme, point 2 ([6]; 100 μM): 0%; % of inhibition (mean) against PI3Kγ enzyme ([6]; 100 μM, mean of 2 trials): 0%; experimental % of inhibition on MCF-7 cancer cell line ([4]; 100 μM, 72 h, MTT): –23.63%; experimental % of inhibition on A549 cancer cell line ([3]; 100 μM, 72 h, MTT): 56.69%; %inhibition at 10 μM ([7]; Fibro cell line (normal), 10 μM): 34.8%; %inhibition at 100 μM ([7]; Fibro cell line (normal), 100 μM): 70% |
